From PubChem
TAAR1 antag: human TAAR1 antagonism; Q96RJ0; CHO RD-HGA16 TAAR1, Fluo-8 calcium fluorescence, antagonist; inhibition, % at 3 µM; 360,000 compounds, 1.5% hits; AID 624466;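 active = inhibition above a per-plate cutoff, the mean inhibition of test compounds on that plate plus 3 SD, cut at about 49% in these data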;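 note: 0% = DMSO plus EC80 beta-PEA response and 100% = DMSO alone without agonist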
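Test system – hTAAR1-expressing CHO RD-HGA16 cells, Gα16-coupled · Reagent – β-PEA at EC80 concentration, post-compound challenge · Compound dosing – 3 µM, single point · Timing – 140 s kinetic read after compound, 140 s after agonist · Detection – Fluo-8 intracellular calcium dye fluorescence, real-time kinetic reads · Control set – DMSO and EC80 PEA controls · Repeats – n of 1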
M1 ag: human M1 muscarinic receptor agonism; CHO-K1 hM1, Fluo-8 calcium fluorescence, agonist mode; 0% DMSO, 100% acetylcholine EC100; activation, % at 3 µM; 360,000 compounds, 0.33% hits;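 active = activation above the run's mean compound activation plus 3 SD, cut at about 16% in these data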;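 note: peak over basal fluorescence ratio within a 140 s kinetic read after compound addition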
Target sequence (P11229 whole entry, looked up): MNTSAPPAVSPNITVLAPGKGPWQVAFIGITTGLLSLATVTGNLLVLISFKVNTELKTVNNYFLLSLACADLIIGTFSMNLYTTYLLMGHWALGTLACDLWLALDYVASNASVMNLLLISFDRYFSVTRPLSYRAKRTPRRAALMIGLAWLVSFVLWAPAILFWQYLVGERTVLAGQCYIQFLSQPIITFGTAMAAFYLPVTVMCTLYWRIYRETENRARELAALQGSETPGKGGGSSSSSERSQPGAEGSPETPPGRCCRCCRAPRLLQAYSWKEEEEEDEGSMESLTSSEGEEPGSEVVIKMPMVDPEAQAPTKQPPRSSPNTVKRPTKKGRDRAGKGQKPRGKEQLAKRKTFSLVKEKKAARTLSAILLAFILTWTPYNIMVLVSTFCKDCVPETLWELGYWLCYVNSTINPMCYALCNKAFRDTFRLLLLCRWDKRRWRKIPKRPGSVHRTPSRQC
M1 antag: antagonists of human M1 muscarinic receptor. inhibition, % at 3 µM. CHO-K1 hM1, Fluo-8 calcium fluorescence, ACh EC80 antagonist. 360,000 compounds, 1.3% hits. P11229;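 active = percent inhibition above its own plate's cutoff, namely the mean of that plate's compound wells plus 3 SD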;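 note: peak over basal fluorescence ratio during 140 s after agonist addition; 0% = ACh EC80 plus DMSO and 100% = DMSO alone without agonist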
TAAR1 ag: human TAAR1 agonism | activation, % at 3 µM | CHO RD-HGA16 TAAR1, Fluo-8 calcium fluorescence; vehicle wells 0%, saturating PEA agonist 100% | 360,000 compounds, 0.99% hits | Q96RJ0;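 active = activation above the mean activation of all test compounds in the run plus 3 SD, cut at about 38% in these data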
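Repeats: no replicates (n 1) | Material: CHO-derived RD-HGA16 cells with stable Gα16 and human TAAR1 | Technique: Kinetic Fluo-8 calcium fluorescence | Schedule: 17-24 h seeding, 75 min 37 °C dye, 30 min RT | Evaluation: % activation from peak over basal fluorescence ratio, DMSO-to-PEA scaled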
CHRM1 PAM: potentiates human M1 receptor response to acetylcholine | activation, % at 3 µM | 360,000 compounds, 0.088% hits | CHO-K1 hM1, Fluo-8 calcium fluorescence, ACh EC20; 0% = ACh EC20, 100% = maximal ACh | P11229 | AID 588819; in the data active = activation above about 19%, passing the limit was not always enough
HTR2A ag: agonists of mouse serotonin 5-HT2A receptor (HTR2A) | P35363 | CHO-K1 mHTR2A beta-arrestin complementation, luminescence; percent of 30 µM serotonin response | activation, % at 7.6 µM | 360,000 compounds, 0.66% hits;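 active = activation above a run cutoff, the mean activation of all tested compounds plus 3 SD, cut at about 14% in these data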;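 note: 0% = plate median of compound wells and 100% = 30 µM serotonin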
Starred values were filed as active, the others as inactive; . = not tested or not shown. Hits are enriched below; roughly 3.9% of the tested compounds scored in any of these assays.

SMILES | TAAR1 antag | M1 ag | M1 antag | TAAR1 ag | CHRM1 PAM | HTR2A ag
CC(C)Oc1ccc(F)cc1-c1cc(C(=O)Nc2ccccc2)[nH]n1 | 50* | -3 | 23 | 4 | -23 | -6
CN(c1ccccc1)S(=O)(=O)c1ccc(NC(=O)c2ccc(-c3ccccc3)cc2)cc1 | 12 | -3 | 17 | 6 | -10 | -6
O=[N+]([O-])c1ccc(OCCCn2cncn2)cc1 | 8 | -3 | -10 | -1 | 13 | 1
Nc1[nH]c(C(=O)c2ccccc2)c(-c2ccccc2)c1C(=O)NCCc1c[nH]c2ccccc12 | 17 | . | . | 8 | . | .
O=C(Cc1c(F)cccc1Cl)NNC(=O)c1ccc(Br)s1 | 0 | -1 | -1 | 1 | 7 | -4
CC(=O)Cn1c(N2CCC(Cc3ccccc3)CC2)nc2c1c(=O)[nH]c(=O)n2C | 1 | -1 | -48 | 6 | 22* | 2
CCOc1cccc(C(=O)Nc2nc(-c3ccc(S(=O)(=O)N4CCOCC4)cc3)cs2)c1 | 53* | -5 | 13 | 14 | -12 | 6
CC[N+](C)(CC)CCC/C(=N/O)C(O)(c1ccccc1)c1ccccc1 | -10 | -3 | 64* | 0 | -20 | 1
O=C(NCCc1ccccc1)C(=O)NCC1OCCCN1S(=O)(=O)c1cc(F)ccc1F (stereo not drawn) | -11 | 0 | -9 | 40* | 12 | 2
CCOC(=O)c1cnc2ccc(OCC)cc2c1N1CCN(c2ccccc2OC)CC1 | . | -1 | 34* | . | -12 | 3
O=C(NCCc1c[nH]c2ccccc12)c1c(Cl)nc2sccn12 | 23 | -1 | -9 | 39* | 9 | -7
O=C(NCCc1ccccc1)/C(=C\c1ccc([N+](=O)[O-])cc1)NC(=O)c1ccco1 | -6 | -3 | 6 | 34 | 2 | 3
COc1ccc(S(=O)(=O)NCC2CCCO2)cc1NC(=O)c1ccc(Cl)cc1 (stereo not drawn) | -18 | -3 | 15 | -1 | 11 | 7
COc1cccc(CNC(=O)COc2cc3c(c4oc(=O)cc(C)c24)CCC(C)(C)O3)c1 | 58* | -12 | 19 | 1 | -24 | 0
CC1CCCN(CC(=O)Nc2ccc(S(=O)(=O)N3CCCC3)cc2)C1 (stereo not drawn) | -9 | -12 | 67* | 4 | -34 | -7
Cc1ccc2c(=O)c(CN3CCCCCC3)c(C)[nH]c2c1C | -4 | -11 | 72* | 0 | -21 | -3
CCN(CC)CC#CCC1(O)c2ccccc2-c2ccccc21 | -11 | -10 | 26* | -1 | -24 | 1
O=C1CC(NNC(=O)c2cccc(F)c2)C(=O)N1 (stereo not drawn) | -32 | -1 | -6 | 4 | 0 | 0
CCC1Sc2ccc(S(=O)(=O)Nc3ccc(OC)cc3)cc2NC1=O (stereo not drawn) | 24 | 15 | 8 | 56* | -1 | 3
CCC(C)(C)n1nnnc1CN(Cc1cccs1)Cc1cc2cc(OC)ccc2[nH]c1=O | 43 | -2 | 10 | 31 | -5 | 6
Cc1cccc(OCC(=O)Nc2c3c(nn2C(C)(C)C)CS(=O)(=O)C3)c1 | -38 | -1 | -4 | 2 | 2 | 3
O=C(O)c1cc(-c2ccc3c(c2)OCO3)nc2ccc(Cl)cc12 | -26 | 1 | -5 | 0 | 9 | 1
COc1ccc(-n2c(SCC(=O)Nc3ccccc3)nnc2-c2ccc(NS(=O)(=O)c3ccc(C)cc3)cc2)cc1 | 53* | 5 | -4 | 9 | 6 | 8
CCOc1ccc(N(CC(=O)N2CCOCC2)S(=O)(=O)c2ccc(F)cc2)cc1 | 0 | -2 | -5 | 3 | 8 | -3
CCOC(=O)c1cnc(Cc2ccccc2)[nH]c1=O | 5 | -10 | 25* | 1 | -9 | -3
SMILES | TAAR1 antag | M1 ag | M1 antag | TAAR1 ag | CHRM1 PAM | HTR2A ag
N#Cc1ccccc1S(=O)(=O)N1CCN(C(=O)[C@@H]2CCCN2C(=O)c2cccs2)CC1 | -2 | -4 | 33* | 0 | -10 | -5
CC(Oc1ccc2c(-c3ccccc3)cc(=O)oc2c1)C(=O)NCCCn1ccnc1 (stereo not drawn) | 7 | -12 | -9 | 2 | 2 | -2
O=C(COC(=O)/C=C/c1cccc(Cl)c1)NCCC1=CCCCC1 | 32 | -7 | -14 | 39* | 8 | 2
O=Nc1c(O)n(Cc2c(Cl)cccc2Cl)c2ccccc12 | -10 | 36* | 6 | 0 | -1 | 0
CC(SCC(=O)Nc1ccccc1Br)c1nc2ccccc2c(=O)[nH]1 (stereo not drawn) | 5 | -2 | -12 | 2 | 5 | -3
CCNCCC(=O)N1c2ccccc2Sc2ccc(C(F)(F)F)cc21 | -5 | -9 | 100* | 3 | -29 | -5
CCOc1cc(C2C(C#N)=C(N)OC3=C2C(=O)CC(C)(C)C3)cc([N+](=O)[O-])c1O (stereo not drawn) | 18 | -9 | -5 | 4 | 10 | 0
CC1CN(C(=O)c2ccccc2C(=O)c2ncc[nH]2)CC(C)O1 (stereo not drawn) | -25 | -3 | 2 | 40* | -2 | 6
CC(=O)c1cccc(NC(=O)CNC(=O)Cc2ccccc2)c1 | 5 | 0 | -14 | -1 | 11 | 2
CCc1ccccc1NC(=O)C(C)n1nc([N+](=O)[O-])c(Br)c1C (stereo not drawn) | -3 | 0 | -16 | 13 | -2 | -4
c1ccc(N2CCN(c3ncnc4c3oc3ccccc34)CC2)cc1 | 49* | 0 | 11 | 15 | -4 | -4
COc1ccc(NS(=O)(=O)c2cccc(C(=O)NCCCN3CCOCC3)c2)cc1 | -29 | 1 | -5 | 2 | 1 | -4
COc1ccc(Nc2nccc(N(C)C)c2C#N)cc1 | 16 | -8 | 9 | 0 | -17 | 5
S=C(NCc1ccccc1)Nc1cccc2cnccc12 | 23 | 4 | 0 | 3 | -4 | 13
CCCCc1c(-c2ccccc2OC)ncn1Cc1ccc(C)cc1 | 28 | . | . | 6 | . | .
CC(C)(O)c1ccc2c(c1)CCC1C(C)(C(=O)O)CCCC21C (stereo not drawn) | 1 | -2 | -1 | 0 | 2 | 2
CCCOC(=O)c1cccc(Nc2nc(-c3cccnc3)nc3ccccc23)c1 | 62* | -5 | 34* | 11 | -18 | 0
CCc1ccc(NC(=O)Nc2ccc3c(c2)N(C)C(=O)CS3)cc1 | 49* | 1 | 28 | 6 | -23 | 3
